# Screening data as filed in PubChem BioAssay.
# Rows were chosen to be rich in hits. Some 1.3% of all compounds tested hit in one or more screens of this group.
# AF4-AF9 inh = MLL-AF4/AF9 protein interaction inhibition; P42568; AlphaScreen, biotin-AF4 peptide binding to FLAG-AF9; inhibition, % at 10 µM; 350,000 tested, 0.47% active;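 active = every replicate reaching a set inhibition limit, whatever the replicate mean, cut at about 25% in these data; inconclusive = mean inhibition reaches that limit but some replicates miss it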;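 also: 0% = plate neutral control median and 100% = total signal loss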
# PDI turbidity = blocks human protein disulfide isomerase activity; P07237; 350,000 tested, 0.052% active; PDI insulin aggregation turbidity, A650, 90 min; inhibition, % at 10 µM;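 active = mean inhibition across replicates of 30% or more, whatever share of single replicates reach that level; inconclusive = mean inhibition below 30% while every single replicate reaches 30%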
# ERp5 inh = inhibitors of human ERp5; Q15084; ERp5 insulin aggregation, absorbance 650 nm, 90 min; inhibition, % at 9.99 µM; 350,000 tested, 0.05% active; AID 651711;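 active = mean replicate inhibition above about 25%, with every replicate also reaching it, limit read from the data, passing the limit was not always enough; inconclusive = only one of those two criteria met; inactive = neither criterion met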
# SIRT5 inh = inhibitors of human sirtuin-5 desuccinylase; Q9NXA8; Purified SirT5, succinyl-peptide AMC, trypsin-coupled fluorescence; inhibition, % at 15 µM; 330,000 tested, 1.1% active; AID 652115; in the data active = inhibition above about 15%; inconclusive = no clear call, values can overlap the other calls
# Target sequence (Q9NXA8 whole entry, looked up): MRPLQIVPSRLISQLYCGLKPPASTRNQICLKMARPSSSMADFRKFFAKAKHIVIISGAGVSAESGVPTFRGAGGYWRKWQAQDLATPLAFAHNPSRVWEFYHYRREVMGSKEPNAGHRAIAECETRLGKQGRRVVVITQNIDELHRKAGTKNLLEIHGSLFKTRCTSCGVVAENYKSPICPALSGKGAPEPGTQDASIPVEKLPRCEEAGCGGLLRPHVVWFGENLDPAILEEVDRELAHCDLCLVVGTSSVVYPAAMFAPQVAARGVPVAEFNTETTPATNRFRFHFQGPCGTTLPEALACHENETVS
# FN deposition inh = fibronectin deposition inhibition | 350,000 tested, 0.086% active | inhibition, % at 12.6 µM | AH1F fibroblasts, Alexa488-fibronectin deposition fluorescence, overnight;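 active = mean inhibition across replicates of 30% or more, regardless of how many single replicates reach that level; inconclusive = mean under 30% yet at least half of replicates reach 30%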;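 also: positive control wells lacked labelled fibronectin entirely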
#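 Assay system: AH1F fibroblasts / Quantity: 10000 cells per well / Medium: DMEM plus 2% serum, read in PBS / Reagent: labelled fibronectin 24 nM / Dosing: single dose, pinned / Times: 1 h cell attachment, overnight exposure to compound and label / Signal: fluorescence, ex 485 nm, em 525 nm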
# Alpha interfer = interferes with the AlphaScreen assay signal; shares compounds with AF4-AF9 inh; AlphaScreen interference counter-screen, signal luminescence; AC50, µM (top dose mostly 12 µM), without a hit: at the top dose activity change, negative = inhibition; 530 tested, 45% active; AID 720494; cut-off not given, nearly all actives have AC50 up to about 14 µM
# Starred values were filed as active, the others as inactive; ? = inconclusive; / = no result shown.
SMILES,AF4-AF9 inh,PDI turbidity,ERp5 inh,SIRT5 inh,FN deposition inh,Alpha interfer
CN(C)c1ccc(NC(=S)NC23CC4CC(CC(C4)C2)C3)cc1,44*,-10,0,0,-5,-29%
C/C=C/c1ccc2c(c1)O[C@H](CN(C)Cc1ccc(F)cc1)[C@@H](C)CN([C@H](C)CO)S2(=O)=O,9,/,2,0,1,/
Cc1oc(-c2cccc3ccccc23)nc1CN1CCN(c2ncnc3ccccc23)CC1,22,4,-5,2,-2,-10%
O=C(O)c1ccc2c(c1)C1C=CCC1C(c1cc3c(cc1Br)OCO3)N2 (stereo unspecified),0,2,0,1,0,/
C[C@H](CO)N1C[C@H](C)[C@@H](CN(C)C(=O)Nc2ccc(C(F)(F)F)cc2)Oc2ccc(NC(=O)c3ccncc3)cc2CC1=O,-1,/,-7,1,/,/
C[C@@H]1CN([C@H](C)CO)C(=O)c2cc(C#CCN(C)C)cnc2O[C@@H]1CN(C)Cc1ccccc1,-1,/,-7,-2,-3,/
Cc1cc(CNC(=O)CC2C(=O)NCCN2Cc2ccccc2C(F)(F)F)on1 (stereo unspecified),-1,-3,8,29*,/,/
O=[N+]([O-])c1ccc2c(c1Nc1ccccc1)=NC1(CCCCC1)N=2,/,6,/,/,1,/
Cc1cc(/C=N/n2c(COc3ccccc3C)nc3ccccc3c2=O)c(O)c([N+](=O)[O-])c1,32*,4,3,-3,10,4%
C[C@H]1CCCCO[C@@H](CN(C)C(=O)Nc2ccc(C(F)(F)F)cc2)[C@@H](C)CN([C@@H](C)CO)C(=O)c2cc(NS(=O)(=O)c3ccc(F)cc3)ccc2O1,-4,/,-1,8,0,/
c1cc2c3c(cccc3c1)NC(c1ccc3c(c1)OCO3)N2,34*,1,1,4,1,0%
C#CCOCCOCCOCCNc1nc(N2CCN(C(=O)C([C@@H](C)O)n3cc([C@@H](N)CCCCN)nn3)CC2)nc(N2CCN(C(=O)C([C@@H](C)O)n3cc([C@@H](N)CCCCN)nn3)CC2)n1 (stereo partly specified),39*,0,-4,-2,-9,17%
COc1ccc(C(CCN2CCCCC2)c2c(OC)cc(OC)c3c(-c4ccccc4)cc(=O)oc23)cc1 (stereo unspecified),19,1,6,/,9,/
C[C@@H]1CCCCO[C@H](CN(C)C(=O)Nc2ccc(C(F)(F)F)cc2)[C@@H](C)CN([C@H](C)CO)C(=O)c2cc(NS(C)(=O)=O)ccc2O1,-3,/,1,-3,/,/
Cc1nccn1C(c1ccccc1)c1ccccc1,/,2,2,-3,-10,/
O=C1CCCC2=C1C(c1ccc(Br)cc1)c1c([nH]c(=S)[nH]c1=O)N2 (stereo unspecified),/,-2,/,/,/,/
O=C(COC(=O)/C=C/c1cccc(Cl)c1)NCCC1=CCCCC1,/,-2,/,/,9,/
Cc1ccc(NCC(=O)N/N=C/c2cccc(Br)c2)cc1,0,-1,-3,16*,-9,/
CCOC(=O)/C(=C/c1c(C)n(C)c2ccc([N+](=O)[O-])cc12)C(C)=O,-1,-1,2,-6,-10,/
COc1cc(Nc2c3ccccc3nc3ccccc23)cc(OC)c1OC,31*,-4,-2,-2,5,13µM*
COCCCNCC(O)COc1cccc2[nH]c(C)cc12 (stereo unspecified),52*,-8,-3,-1,/,-22%
COc1cc(OC)c2c(-c3ccccc3)cc(=O)oc2c1C(CCN1CCCCC1)c1ccc2c(c1)OCO2 (stereo unspecified),36*,1,-2,/,8,-28%
NCC[C@H]1CC[C@@H](NC(=O)CCN2CCCCC2)[C@H](CO)O1,59*,/,5,-4,-5,/
C[C@H](CO)N1C[C@H](C)[C@@H](CN(C)Cc2ccc(Cl)c(Cl)c2)OCCCC[C@H](C)Oc2ccc(NS(C)(=O)=O)cc2C1=O,4,/,0,10,/,/
N#Cc1nc(Cc2ccccc2)oc1N1CCCC1,4,-2,4,-7,6,/
SMILES,AF4-AF9 inh,PDI turbidity,ERp5 inh,SIRT5 inh,FN deposition inh,Alpha interfer
O=C(NCC1CCCCC1)[C@@H]1[C@@H](CO)[C@@H]2Cn3c(cccc3=O)[C@H]1N2CCc1ccccc1,1,/,2,3,/,/
CN(C)S(=O)(=O)N1C(=O)c2ccccc2C1=O,-3,-6,2,-6,-6,/
C#CC(C)(C)NC(=S)NC1CC2C=CC1C2 (stereo unspecified),-16,2,2,-1,-1,/
COc1cccc(NC(=O)N2CCc3nc(Nc4ccc(C(C)C)cc4)ncc3C2)c1,1,-2,2,/,0,/
CCOC(=O)c1c(-c2ccc(-c3ccccc3)cc2)csc1NC(=O)CNCCN(C)C,31*,0,2,-7,6,-32%
Cc1cccc(Nc2cc(C)c3c(O)cccc3n2)c1C,28*,-1,-3,/,1,-30%
C/C(=N\Nc1nc2ccccc2[nH]1)c1ccc2c(c1)OCO2,33*,-2,-1,2,/,-34%
CC1CN(C)C(C)c2c1oc1ccc(N)cc21 (stereo unspecified),35*,1,6,-4,2,-26%
